Measured values of several laboratories.
Protocols differ between the studies behind these lines.
Cell line: A498
Read-out: cell growth or viability

`CC(C)C[C@H](NC(=O)[C@H](Cc1ccccc1)NC(=O)c1cnccn1)B(O)O` has an IC50 of 7.7 nM (ATP luminescence).
For `S=C([S][Au-][P+](CCCCCC[P+]([Au-][S]C(=S)n1cccn1)(c1ccccc1)c1ccccc1)(c1ccccc1)c1ccccc1)n1cccn1`, the GI50 was 1010 nM.
With `CCC(=O)Nc1cc(Nc2cc(NC3CC3)n3ncc(C#N)c3n2)ccc1C` the IC50 was 1800 nM (ATP luminescence; 72 h).
`COc1cccc(Oc2ccccc2NC(=O)CNC(=O)c2cccc3ccccc23)c1` gave a GI50 of 115 nM (SRB; 48 h).
For `COc1ccc(C(=O)/C=C/c2ccc3ccccc3c2)cc1S(N)(=O)=O`, the GI50 was 14500 nM (SRB; 48 h).
`Cc1cc(C)n(C(=S)[S][Au][PH](CCCCCC[PH]([Au][S]C(=S)n2nc(C)cc2C)(c2ccccc2)c2ccccc2)(c2ccccc2)c2ccccc2)n1` has a GI50 of 384 nM.
`COc1cc(Nc2nccc(-c3cnn4nc(OC)ccc34)n2)cc(C(F)(F)F)c1` gave an IC50 of 430 nM (ATP luminescence).
The inhibition of `COc1ccc(C(=O)/C=C/c2cccc3ccccc23)cc1S(N)(=O)=O` is reported as -7% (SRB; 10 µM).
For `COc1cc(-c2ccc(-c3ccc(C(=N)N)nc3)s2)cc(OC)c1OC`, the GI50 was 4910 nM.
